Broadly, the mortality is the share of the test organisms that died.

Type in all cases: functional
Test [1] concerns Spodoptera litura. Kind of test: Insecticidal activity against adult Spodoptera litura in compound-treated castor leaves assessed as adult deformity at 0.5 ug/cm2 relative to control.
Test [2] relates to Earias vittella. Kind of test: Insecticidal activity against adult Earias vitella assessed as adult deformity at 0.5 ug/cm3 administered through artificial diet containing Abelmoschus esculentus seed powder (reference value: 4%).
Test [3] has as its system Earias vittella. In words: Insecticidal activity against adult Earias vitella assessed as adult emergence at 0.5 ug/cm3 administered through artificial diet containing Abelmoschus esculentus seed powder (reference value: 88%).
For test [4], the system named is Spodoptera litura. Kind of test: Insecticidal activity against third-instar larval stage of Spodoptera litura in compound-treated castor leaves assessed as larval mortality at 0.5 ug/cm2 relative to control.
Test [5] relates to Earias vittella. Kind of test: Insecticidal activity against male adult Earias vitella assessed as adult longevity time at 0.5 ug/cm3 administered through artificial diet containing Abelmoschus esculentus seed powder (reference value: 8.2 +/- 0.4 days).
Test [6] relates to Spodoptera litura. In words: Insecticidal activity against pupal stage of Spodoptera litura in compound-treated castor leaves assessed as pupal mortality at 0.5 ug/cm2 relative to control.
Test [7] relates to Earias vittella. In words: Insecticidal activity against pupal stage of Earias vitella assessed as pupal duration time at 0.5 ug/cm3 administered through artificial diet containing Abelmoschus esculentus seed powder (reference value: 6.4 +/- 0.21 days).
The test system of test [8] is Spodoptera litura. In words: Insecticidal activity against pupal stage of Spodoptera litura in compound-treated castor leaves assessed as pupal duration time at 0.5 ug/cm2 (reference value: 9.2 +/- 0.74 days).
The subject of test [9] is Spodoptera litura. Kind of test: Insecticidal activity against third-instar larval stage of Spodoptera litura in compound-treated castor leaves assessed as total larval duration time at 0.5 ug/cm2 (reference value: 12.4 +/- 0.48 days).
In test [10] the test system is Spodoptera litura. Kind of test: Antifeedant activity against third-instar larval stage of Spodoptera litura in compound-treated castor leaves assessed as decrease in diet consumption at 0.5 ug/cm2 after 24 hr by no-choice leaf disk assay relative to acetone-treated control. More on the design: scale not given: the % may be the effect or the level left. The procedure, abridged: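 Larvae were reared on castor leaves at 25 ± 2 °C. In a no-choice test, compound in acetone was painted on the abaxial side of castor leaf disks and air-dried. Five freshly molted third-instar larvae, starved 4 h, were placed per Petri dish with wet cotton. There were five replicates. After 24 h, consumed leaf area was read on a leaf area meter. %AF = 100 − (treated/control)×100.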

The test system of test [11] is Spodoptera litura. In words: Insecticidal activity against male adult Spodoptera litura in compound-treated castor leaves assessed as adult longevity time at 0.5 ug/cm2 (reference value: 9.4 +/- 0.48 days).
The subject of test [12] is Spodoptera litura. In words: Insecticidal activity against female adult Spodoptera litura in compound-treated castor leaves assessed as adult longevity time at 0.5 ug/cm2 (reference value: 10 +/- 0.63 days).
Test [13] concerns Earias vittella. In words: Insecticidal activity against female adult Earias vitella assessed as adult longevity time at 0.5 ug/cm3 administered through artificial diet containing Abelmoschus esculentus seed powder (reference value: 8.6 +/- 0.48 days).
Test [14] deals with Earias vittella. In words: Insecticidal activity against third-instar larval stage of Earias vitella assessed as total larval duration time at 0.5 ug/cm3 administered through artificial diet containing Abelmoschus esculentus seed powder (reference value: 8.2 +/- 0.48 days).
Test [15] deals with Earias vittella. In words: Antifeedant activity against third-instar larval stage of Earias vitella assessed as decrease in diet consumption at 0.5 ug/cm3 administered through artificial diet containing Abelmoschus esculentus seed powder after 24 hr relative to acetone-treated control. More on the design: scale not given: the % may be the effect or the level left. The procedure, abridged:
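Artificial diet was modified Klein medium with bhendi (Abelmoschus esculentus) seed powder in place of alfalfa. Compound in acetone was mixed into bhendi meal 12 h before diet preparation so the solvent evaporated. One 3 g diet cube was given to five freshly molted third-instar larvae in a muslin-covered container. After 24 h the cubes were weighed. %AF = 100 − (treated/control)×100.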

In test [16] the test system is Earias vittella. Kind of test: Insecticidal activity against pupal stage of Earias vitella assessed as pupal mortality at 0.5 ug/cm3 administered through artificial diet containing Abelmoschus esculentus seed powder (reference value: 8%).
The test system of test [17] is Earias vittella. In words: Insecticidal activity against pupal stage of Earias vitella assessed as pupal weight at 0.5 ug/cm3 administered through artificial diet containing Abelmoschus esculentus seed powder (reference value: 88.2 +/- 4.01 mg).
For test [18], the system named is Spodoptera litura. Kind of test: Insecticidal activity against adult Spodoptera litura in compound-treated castor leaves assessed as adult emergence at 0.5 ug/cm2 relative to control.
The test system of test [19] is Spodoptera litura. Kind of test: Insecticidal activity against pupal stage of Spodoptera litura in compound-treated castor leaves assessed as pupal weight at 0.5 ug/cm2 (reference value: 302.4 +/- 5.9 mg).
In test [20] the test system is Earias vittella. Kind of test: Insecticidal activity against third-instar larval stage of Earias vitella assessed as larval mortality at 0.5 ug/cm3 administered through artificial diet containing Abelmoschus esculentus seed powder (reference value: 4%).

For the compound `C/C=C(\C)C(=O)O[C@H]1C[C@@H](OC(C)=O)[C@@]2(C(=O)OC)CO[C@H]3[C@@H](O)[C@@](C)([C@]45O[C@@]4(C)[C@@H]4C[C@H]5O[C@@H]5OC=C[C@@]54O)[C@H]4[C@]1(CO[C@]4(O)C(=O)OC)[C@@H]32` [AZADIRACHTIN A], the Activity in the test on Spodoptera litura [1] was found to be 28.5%; in the test with Earias vittella [2], 25%; in the test on Earias vittella [3], 37%; with Spodoptera litura [10], 79.2%; with Earias vittella [15], 79.2%; in the test with Earias vittella [17] it was 59.2 mg. For the same compound, the Activity is listed as 42.8% in the test with Spodoptera litura [18] and 247.2 mg with Spodoptera litura [19]. In addition, the results for the mortality at 0.5 µg/cm2 with Spodoptera litura [4] and with Spodoptera litura [6] were 78% and 28%, respectively. The Time with Earias vittella [5] turned out to be 6.6 days; with Earias vittella [7] it was 8.4 days; in the test with Spodoptera litura [8] it was 11 days; with Spodoptera litura [9], 13.9 days; in the test with Spodoptera litura [11] it was 7.2 days; in the test on Spodoptera litura [12], 7 days. Besides, the Time in the test with Earias vittella [13] came out at 6.8 days; in the test with Earias vittella [14], 11 days. The results for the mortality in the test with Earias vittella [16] and with Earias vittella [20] were 37.5% and 68%, respectively.

The values above are taken from ChEMBL document CHEMBL3046016, “Antifeedant and growth inhibitory effects of some neo-clerodane diterpenoids isolated from Clerodendron species (Verbenaceae) on Earias vitella and Spodoptera litura” (2003).
